Results taken from ChEMBL document CHEMBL4346669, “Novel nannocystin A analogues as anticancer therapeutics: Synthesis, biological evaluations and structure-activity relationship studies” (Eur J Med Chem, 2019).
Activity calls are given as the source filed them. The rule behind the calls is not given here.

Tests used:
A549 [1] = assay: Induction of apoptosis in human A549 cells assessed as necrotic cells at 90 nM after 12 hrs by Annexin-V FITC/propidium iodide staining based flow cytometric analysis (reference value: 1.28%); format: functional
A549 [2] = assay: Induction of apoptosis in human A549 cells assessed as reduction in Bcl-2 expression at 30 to 90 nM by Western blot analysis
A549 [3] = assay: Induction of apoptosis in human A549 cells assessed as late apoptotic cells at 90 nM after 12 hrs by Annexin-V FITC/propidium iodide staining based flow cytometric analysis (reference value: 1.22%); format: functional
A549 [4] = assay: Induction of apoptosis in human A549 cells assessed as increase in caspase9 expression by Western blot analysis; format: functional, cell-based
Method in brief: (§1)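 A549 treated 30, 60 and 90 nM for 24 h; lysates normalized by BCA, 30 μg protein denatured in SDS buffer at 100 °C 8 min, SDS-PAGE, PVDF transfer, blocked in 5% milk/TBS-0.05% Tween 2 h, primary antibodies overnight at 4 °C, HRP anti-rabbit IgG 2 h, ECL detection; β-actin loading control.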

A549 [5] = assay: Inhibition of colony formation in human A549 cells at 10 to 20 nM incubated for 3 days followed by further incubation in drug-free medium and measured after 15 days by crystal violet staining-based inverted microscopic analysis; format: functional, cell-based
Method in brief: (§2)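 500 A549 cells/well incubated 24 h, then treated with 5, 10 or 20 nM for 3 days, followed by drug-free medium changed every 3 days. At day 15 after plating, colonies fixed in 95% ethanol 15 min, stained with 0.1% crystal violet, counted (colony = over 100 cells); mean ± SD of three independent experiments.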

A549 [6] = assay: Induction of apoptosis in human A549 cells assessed as late apoptotic cells at 60 nM after 12 hrs by Annexin-V FITC/propidium iodide staining based flow cytometric analysis (reference value: 1.22%); format: functional
A549 [7] = assay: Induction of apoptosis in human A549 cells assessed as viable cells at 60 nM after 12 hrs by Annexin-V FITC/propidium iodide staining based flow cytometric analysis (reference value: 97.18%); format: functional; conditions: A549, 12 h, read-out: Activity
A549 [8] = assay: Cell cycle arrest in human A549 cells assessed as accumulation at G1 phase at 30 nM after 24 hrs by propidium iodide/RNase A staining-based flow cytometric analysis (reference value: 57.41%); format: functional
A549 [9] = assay: Induction of apoptosis in human A549 cells assessed as viable cells at 60 nM after 24 hrs by Annexin-V FITC/propidium iodide staining based flow cytometric analysis; format: functional; conditions: A549, 24 h, read-out: Activity
Method in brief: (§3)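 Time-course: A549 (2×10^5 cells/well, grown overnight) exposed to 60 nM for 6, 12 or 24 h; untreated control. Cells trypsinized, washed in cold PBS, stained 15 min with Annexin V-FITC in binding buffer, then PI, and read by flow cytometry; duplicate experiments.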

A549 [10] = assay: Induction of apoptosis in human A549 cells assessed as increase in Bax protein expression by Western blot analysis; format: functional, cell-based; method in brief: as §1
A549 [11] = assay: Induction of apoptosis in human A549 cells assessed as viable cells at 30 nM after 12 hrs by Annexin-V FITC/propidium iodide staining based flow cytometric analysis (reference value: 97.18%); format: functional; conditions: A549, 12 h, read-out: Activity
A549 [12] = assay: Induction of apoptosis in human A549 cells assessed as early apoptotic cells at 60 nM after 6 hrs by Annexin-V FITC/propidium iodide staining based flow cytometric analysis; format: functional; method in brief: as §3
A549 [13] = assay: Inhibition of colony formation in human A549 cells at 5 nM incubated for 3 days followed by further incubation in drug-free medium and measured after 15 days by crystal violet staining-based inverted microscopic analysis; format: functional, cell-based; method in brief: as §2
SH-SY5Y = assay: Antiproliferative activity against human SH-SY5Y cells assessed as reduction in cell viability measured after 72 hrs by MTT assay; format: functional, cell-based
Method in brief: (§4)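 Cells seeded at 5×10^3 per well and cultured overnight, then exposed for 72 h at 37 °C to six concentrations from 10 µM down to 0.0001 µM (from 10 mM DMSO stock diluted in medium; vehicle 1% DMSO in PBS). MTT at 0.5 mg/mL was added for 4 h, formazan dissolved in DMSO, and A570 read. IC50 given as mean ± SD of three independent experiments.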

A549 [14] = assay: Cell cycle arrest in human A549 cells assessed as accumulation at G2 phase at 30 nM after 24 hrs by propidium iodide/RNase A staining-based flow cytometric analysis (reference value: 30.02%); format: functional
MDA-MB-231 = assay: Antiproliferative activity against human MDA-MB-231 cells assessed as reduction in cell viability measured after 72 hrs by MTT assay; format: functional, cell-based; conditions: MDA-MB-231, 72 h; method in brief: as §4
A549 [15] = assay: Induction of apoptosis in human A549 cells assessed as necrotic cells at 60 nM after 12 hrs by Annexin-V FITC/propidium iodide staining based flow cytometric analysis (reference value: 1.28%); format: functional

- IC50 (SH-SY5Y): 9.6 nM
- IC50 (MDA-MB-231): 12.5 nM
SMILES: COc1cc(C[C@H]2NC(=O)[C@H](C(C)C)N(C)C(=O)/C(C)=C/C[C@@H](OC)/C(C)=C/C=C/[C@@H](C)[C@@H](c3ccccc3)OC(=O)[C@H](C(C)C)NC2=O)ccc1O
- Activity (A549 [1]): 12.85%
- Activity (A549 [2]): Active
- Activity (A549 [3]): 28.22%
- Activity (A549 [4]): Dose-dependent effect
- inhibition (A549 [5]): Active
- Activity (A549 [6]): 20.03%
- viability at 0.06 µM (A549 [7]): 66.2%
- Activity (A549 [8]): 49.14%
- viability at 0.06 µM (A549 [9]): 54.4%
- Activity (A549 [10]): Dose-dependent effect
- viability at 0.03 µM (A549 [11]): 75.3%
- Activity (A549 [12]): 0.34%
- inhibition (A549 [13]): Active
- Activity (A549 [14]): 37.66%
- Activity (A549 [15]): 10.19%
